Screening results: PubChem, several laboratories
NR2E3 ag-1 = activates human NR2E3 receptor. CHO-S Gal4-NCOR/VP16-NR2E3 two-hybrid, luciferase. actives 0.35% (n = 360,000). AID 602229. Q9Y5X4. inhibition of corepressor binding, % at 3.98 µM;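 active = inhibition above the mean of all tested compounds plus 3 SD, cut at about 70% in these data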;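 also: higher means lower luciferase signal from less NR2E3 corepressor binding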
NR2E3 ag-2 = activates human photoreceptor nuclear receptor NR2E3; GST-NR2E3/biotin-RetCOR TR-FRET, 1536-well; actives 0.12% (n = 320,000); Q9Y5X4; inhibition of corepressor binding, % at 4.78 µM;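 active = percent inhibition above the cutoff of mean plus 3 SD of all tested compounds, set per screening campaign, cut at about 20% in these data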
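System: GST-tagged NR2E3 plus biotinylated RetCOR corepressor; Buffer or medium: pH 7.5 Tris-based buffer; Probe or stimulus: RetCOR corepressor, biotinylated, 7 nM; Doses: compound at 4.8 µM, single dose; Schedule: 5 h incubation at 4 °C; Technique: time-resolved FRET; Evaluation: percent inhibition of TR-FRET ratio; Replication: one well per compound, singlicate testing.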
GalR3 antag = blocks the human galanin receptor 3 | O60755 | HEK293 GalR3-CNG cAMP membrane potential fluorescence; galR3 body fused to GalR1 C-terminus | inhibition, % at 3 µM | actives 0.44% (n = 360,000);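 active = inhibition above the screen-wide average plus 3 SD, cut at about 13% in these data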;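 also: forskolin and galanin both at EC90 stimulate the cells; cAMP rise reported by CNG channel membrane potential dye signal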
NR1D1 modulator = Rev-erb alpha (human) modulation; activity, % at 10 µM; P20393; Rev-erbα–FITC-DNA binding, fluorescence polarization, 90 min; actives 0.79% (n = 370,000); AID 1259318;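 active = activity above about 14%, limit read from the data; passing the limit was not always enough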
Target sequence (P20393 whole entry, looked up): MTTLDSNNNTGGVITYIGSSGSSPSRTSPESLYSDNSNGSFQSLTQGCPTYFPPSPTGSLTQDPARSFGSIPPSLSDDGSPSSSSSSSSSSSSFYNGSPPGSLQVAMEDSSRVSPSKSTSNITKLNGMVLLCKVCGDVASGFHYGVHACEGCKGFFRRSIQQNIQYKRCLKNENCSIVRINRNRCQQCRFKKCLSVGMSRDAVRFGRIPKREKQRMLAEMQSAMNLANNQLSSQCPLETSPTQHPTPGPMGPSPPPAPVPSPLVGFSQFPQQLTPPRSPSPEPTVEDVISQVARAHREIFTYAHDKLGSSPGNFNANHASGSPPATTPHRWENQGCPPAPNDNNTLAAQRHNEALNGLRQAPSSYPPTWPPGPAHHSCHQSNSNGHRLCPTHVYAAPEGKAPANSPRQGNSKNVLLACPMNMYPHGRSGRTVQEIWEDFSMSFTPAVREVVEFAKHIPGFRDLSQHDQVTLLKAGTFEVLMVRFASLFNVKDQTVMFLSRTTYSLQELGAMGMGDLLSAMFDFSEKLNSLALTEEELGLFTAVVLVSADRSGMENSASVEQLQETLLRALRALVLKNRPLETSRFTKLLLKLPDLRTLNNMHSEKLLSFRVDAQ
PG9 Ab binder = small molecules binding HIV-1 gp120 antibody PG9; actives 0.43% (n = 360,000); TR-FRET gp120-PG9 antibody binding; AID 624416; inhibition, % at 6.7 µM; in the data active = inhibition above about 8.5%
GalR3 conf = confirmation of human galanin receptor 3 antagonists; shares compounds with GalR3 antag; HEK293 GalR3 CNG cAMP biosensor, membrane potential fluorescence; galR3 fused to GalR1 carboxy tail; challenged with forskolin and galanin at EC90; inhibition, % at 3 µM; actives 59% (n = 1,600);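 active = inhibition above the primary screen's cutoff, the mean inhibition of all screened compounds plus 3 SD, cut at about 13% in these data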
CNG parental = counter-screen for GalR3 antagonists: nonspecific agonists in parental HEK-CNG cells; shares compounds with GalR3 antag; HEK293-CNG parental cells, cAMP membrane potential fluorescence; normalised: DMSO wells 0%, forskolin wells 100%; activation, % at 3 µM; actives 10% (n = 1,600); AID 652268; in the data active = activation above about 1.3%
Large screens that a line does not name were inactive (follow-up assays come after a bar, where shown). Most compounds without a hit are left out; they make up all but 1.8% or so of the library.

Cc1ccccc1C(=O)Nc1ccc(C(=O)NNC(=O)CCCOc2ccc(Cl)cc2Cl)cc1	none
O=C(NCc1ccc(F)cc1F)c1cc(COc2c(F)cccc2F)on1	none
CC12CCC(C/C1=N\N=C1\NC(=O)/C(=C\c3ccc(Cl)cc3)S1)C2(C)C (stereo unspecified)	GalR3 antag 17 | GalR3 conf inactive | CNG parental 34
COc1ccc(-c2noc(CCC(=O)NCCCN3CCC(Cc4ccccc4)CC3)n2)cc1	GalR3 antag 76.3 | GalR3 conf inactive | CNG parental 6.1
CCc1cc2cc(C)ccc2nc1SCC(=O)NNC(=O)c1ccco1	none
S=C(NCCCN1CCOCC1)N1CCN(c2nc(-c3ccc(Cl)cc3)cs2)CC1	GalR3 antag 20.1 | GalR3 conf inactive | CNG parental inactive
O=c1ccn([C@@H]2O[C@H](CNCc3ccc(-c4cc(C(F)(F)F)ccc4Cl)o3)[C@@H](O)[C@H]2O)c(=O)[nH]1	none (no result: NR2E3 ag-2)
Cc1c(-c2ccc(F)cc2)nc(N)c(C#N)c1-c1cccnc1	none
CC(C)C(=O)N[C@H]1[C@H](O)CCC[C@]12C(=O)N(Cc1ccccc1)c1ccccc12	none (no result: NR2E3 ag-1, NR2E3 ag-2, GalR3 antag, PG9 Ab binder)
COc1cc2ncnc(NCc3cc(F)ccc3F)c2cc1OC	none
Nc1ncnc2c1ncn2[C@@H]1O[C@H](C(=O)NS(=O)(=O)c2ccccc2[N+](=O)[O-])[C@@H](O)[C@H]1O	GalR3 antag 39 (no result: NR2E3 ag-2) | GalR3 conf 27 | CNG parental inactive
CC(=O)Nc1ccc(CNc2nc(NC(C)C)nc3cc(-c4ccccc4)sc23)cc1	none (no result: NR2E3 ag-2)
COc1ccc(-c2noc(CCC(=O)NCCCN3CCN(c4ccc(F)cc4)CC3)n2)cc1	none
CCCC1CCC2(CCC(=O)N2CCOC)CC1 (stereo unspecified)	none (no result: NR2E3 ag-1, NR2E3 ag-2, GalR3 antag, PG9 Ab binder)
CC(=O)c1cccc(CN2CCN(CCc3ccccc3)C(CCO)C2)c1 (stereo unspecified)	none
COc1cccc(-c2nnc(SCC(=O)Nc3ccc(Oc4ccccc4)cc3)n2Cc2ccco2)c1	none (no result: NR2E3 ag-1, NR2E3 ag-2, GalR3 antag, PG9 Ab binder)
Cn1c(=O)c2c(nc(NCc3cccnc3)n2Cc2ccc(Cl)cc2)n(C)c1=O	GalR3 antag 24 | GalR3 conf inactive | CNG parental inactive
CCCCNC(=O)C1CCCN(S(=O)(=O)CC)C1 (stereo unspecified)	GalR3 antag 14 | GalR3 conf inactive | CNG parental inactive
CC(C)CN=CC1=C(O)c2ccccc2C1=O	none
CC(C)C1CCC(C(=O)N[C@@H](Cc2ccccc2)C(=O)O)CC1 (stereo partly specified)	none (no result: NR2E3 ag-1, NR2E3 ag-2, GalR3 antag, PG9 Ab binder)
Oc1ccc(NC(=S)N=Nc2c(O)[nH]c3ccccc23)cc1	none
Nc1ncnc2c1ncn2[C@@H]1O[C@H](CO)C[C@H]1O	GalR3 antag 16 | GalR3 conf 30 | CNG parental inactive
CCOc1ccc(N=C2SCC(=O)N2CC)cc1	none
OC(c1cccc(Cl)c1)c1ncc(-c2ccc3ccccc3c2)[nH]1 (stereo unspecified)	none (no result: NR2E3 ag-2)
CCOC(=O)c1oc2c(c1C)/C(=N/O)CCC2	GalR3 antag 13 | GalR3 conf inactive | CNG parental inactive
O=C(COC(=O)C(O)C(O)C(=O)OCC(=O)c1ccc(C(F)(F)F)cc1)c1ccc(C(F)(F)F)cc1 (stereo unspecified)	GalR3 antag 13 | GalR3 conf inactive | CNG parental inactive
COc1ccc(-c2cc(-c3nnc4sc(-c5cccs5)nn34)[nH]n2)cc1	none (no result: NR2E3 ag-1, NR2E3 ag-2, GalR3 antag, PG9 Ab binder)
COCC1CCN(C(=O)c2cc(COc3ccc(-n4cncn4)cc3)on2)CC1	none
O=C1C(C=NC2CC2)=C(O)c2ccccc21	GalR3 antag 13.5 | GalR3 conf inactive | CNG parental inactive
O=C(OC12CCCN(C1)/C(=C/c1ccc(Cl)cc1)C2)C1CCCCC1 (stereo unspecified)	none (no result: NR2E3 ag-1, NR2E3 ag-2, GalR3 antag, PG9 Ab binder)
CC(=O)c1cccc(CN2CCN(CC=C(C)C)C(CCO)C2)c1 (stereo unspecified)	GalR3 antag 16 | GalR3 conf inactive | CNG parental inactive
O=C(c1cccnc1Cl)N1CCC(Oc2cccnc2)CC1	none (no result: NR2E3 ag-1, NR2E3 ag-2, GalR3 antag, PG9 Ab binder)
COc1cc(CN(C)CC(=O)c2[nH]c(C)c(C(C)=O)c2C)ccc1OC(F)F	GalR3 antag 19 | GalR3 conf inactive | CNG parental inactive
CCOc1cc(C(C(=O)NCC2CCCO2)N(C(=O)Cn2nnc3ccccc32)c2ccccc2C)ccc1O (stereo unspecified)	none
Oc1ccccc1-c1nc(NCc2cccnc2)c2ccccc2n1	none
CCC[C@H]1[C@@H](NC(=O)c2ccc(OC)cc2)CC[C@@]23CCCN2C(=O)CCC[C@@H]13	none (no result: NR2E3 ag-1, NR2E3 ag-2, GalR3 antag, PG9 Ab binder)
Nc1ncnc2c1ncn2[C@@H]1O[C@H](CNCc2ccc(-c3cc(C(F)(F)F)ccc3Cl)o2)[C@@H](O)[C@H]1O	GalR3 antag 42 (no result: NR2E3 ag-2) | GalR3 conf 54 | CNG parental inactive
COC(=O)[C@H](CC(C)C)N(CCCc1cn(Cc2ccccc2)nn1)S(=O)(=O)c1ccc(F)cc1Br	none (no result: NR2E3 ag-1, NR2E3 ag-2, GalR3 antag, PG9 Ab binder)
CC(=O)OC12CCCN(C1)/C(=C/c1ccccc1)C2 (stereo unspecified)	none (no result: NR2E3 ag-1, NR2E3 ag-2, GalR3 antag, PG9 Ab binder)
CCOc1cccc(C2C(C(=O)c3ccc(C)o3)=C(O)C(=O)N2Cc2ccccc2)c1 (stereo unspecified)	none (no result: NR2E3 ag-2)
Cc1cc(-c2ccccc2)cc(=O)[nH]1	GalR3 antag 19.2 (no result: NR2E3 ag-2) | GalR3 conf inactive | CNG parental inactive
O=c1c2c3nc4ccccc4nc3n(CC3CCCO3)c2ncn1CCc1ccccc1 (stereo unspecified)	none
COc1ccc(CCNC(=O)CSc2ccc(-c3ccco3)nn2)cc1	GalR3 antag 13 | GalR3 conf inactive | CNG parental inactive
C[C@@H]1ON(C)[C@H]2C[C@H]3c4[nH]c5c(-c6ccc7c(c6)OCO7)cccc5c4CCN3C(=O)[C@@H]12	none (no result: NR2E3 ag-1, NR2E3 ag-2)
Cc1ccc(CNC(=O)[C@H]2O[C@@H](n3cnc4c(N)ncnc43)[C@H](O)[C@@H]2O)o1	GalR3 antag 81 (no result: NR2E3 ag-2) | GalR3 conf 78 | CNG parental inactive
COc1cc(CC2COC(=O)C2(O)Cc2ccc(O)c(OC)c2)ccc1O (stereo unspecified)	GalR3 antag 48 | GalR3 conf inactive | CNG parental inactive
CCN(CC)C(=O)CC[C@H]1CC[C@]2(CCCN(C3CCCCC3)C2)O1	none (no result: NR2E3 ag-1, NR2E3 ag-2, GalR3 antag, PG9 Ab binder)
